The record followed here is BindingDB's records for doi:10.1021/jm00399a033 (Schering-Plough, 1988).

Molecules are shown by their SMILES.

The term IC50 denotes the concentration that gives 50% inhibition. Read a low IC50 as greater potency.

In this assay the target is T1, Angiotensin-converting enzyme (Oryctolagus cuniculus, UniProt P12822).
T1 sequence (P12822 whole entry): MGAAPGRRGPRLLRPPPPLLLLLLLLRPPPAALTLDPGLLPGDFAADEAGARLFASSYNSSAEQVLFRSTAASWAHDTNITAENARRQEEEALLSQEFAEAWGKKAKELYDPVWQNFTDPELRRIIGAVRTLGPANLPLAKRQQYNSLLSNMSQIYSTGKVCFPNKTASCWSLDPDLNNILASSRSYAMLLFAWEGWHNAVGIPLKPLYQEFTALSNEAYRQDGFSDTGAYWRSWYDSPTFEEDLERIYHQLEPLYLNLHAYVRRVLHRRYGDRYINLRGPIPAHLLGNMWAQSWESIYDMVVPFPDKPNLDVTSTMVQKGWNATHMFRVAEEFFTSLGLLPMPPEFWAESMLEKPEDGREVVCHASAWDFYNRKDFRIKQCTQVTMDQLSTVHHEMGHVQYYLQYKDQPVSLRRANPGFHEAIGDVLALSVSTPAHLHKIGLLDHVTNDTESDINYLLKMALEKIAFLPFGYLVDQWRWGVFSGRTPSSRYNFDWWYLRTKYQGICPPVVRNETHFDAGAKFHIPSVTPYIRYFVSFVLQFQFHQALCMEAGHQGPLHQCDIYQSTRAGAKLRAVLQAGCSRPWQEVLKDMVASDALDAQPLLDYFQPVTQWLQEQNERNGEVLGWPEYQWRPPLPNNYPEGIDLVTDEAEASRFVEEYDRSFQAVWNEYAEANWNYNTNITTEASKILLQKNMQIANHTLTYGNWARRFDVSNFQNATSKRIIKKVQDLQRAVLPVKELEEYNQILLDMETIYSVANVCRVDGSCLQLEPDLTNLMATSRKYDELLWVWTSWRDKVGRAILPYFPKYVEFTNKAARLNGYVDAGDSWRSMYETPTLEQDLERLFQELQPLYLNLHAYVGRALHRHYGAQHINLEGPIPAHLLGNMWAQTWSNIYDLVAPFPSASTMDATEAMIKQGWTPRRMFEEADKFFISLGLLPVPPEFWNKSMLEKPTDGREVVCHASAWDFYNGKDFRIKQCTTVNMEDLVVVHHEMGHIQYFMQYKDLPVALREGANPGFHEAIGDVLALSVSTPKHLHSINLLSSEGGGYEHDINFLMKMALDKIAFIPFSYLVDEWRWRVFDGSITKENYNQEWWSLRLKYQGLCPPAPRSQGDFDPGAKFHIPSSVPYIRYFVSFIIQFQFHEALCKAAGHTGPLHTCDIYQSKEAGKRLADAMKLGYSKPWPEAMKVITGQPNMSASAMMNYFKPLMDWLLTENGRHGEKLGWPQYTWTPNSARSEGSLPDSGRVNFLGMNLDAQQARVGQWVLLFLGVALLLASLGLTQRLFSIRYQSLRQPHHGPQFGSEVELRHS
The assay can be described thus: In vitro inhibition of Angiotensin I converting enzyme with relative to captopril(=1). An outline of the steps:
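Crude ACE from rabbit lung acetone powder extracted in 50 mM potassium phosphate pH 8.3, spun 40000g. Final assay: 100 mM phosphate pH 8.3, 300 mM NaCl, 5 mM hippuryl-His-Leu; enzyme added last, 30 min at 37 °C, stopped with HCl. Hippuric acid extracted into EtOAc, dried, redissolved in water, read by absorbance.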

In turn, `O=C(O)[C@@H]1CCCN1C(=O)CCS` registered an IC50 of 200 nM.
